Test results from ChEMBL document CHEMBL2057204, “Synthesis, biological evaluation, and molecular docking studies of N-((1,3-diphenyl-1H-pyrazol-4-yl)methyl)aniline derivatives as novel anticancer agents” (Bioorg Med Chem, 2012).

Columns and labels:
MCF7 = experiment: Antiproliferative activity against human MCF7 cells after 48 hrs by MTT assay; format: functional, cell-based; conditions: MCF7, 48 h
Method in brief: (§1)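 Cells grown to log phase in RPMI 1640 with 10% FBS, diluted to 2 × 10⁴ cells/mL in complete medium and seeded into 96-well plates. Plates held 24 h at 37 °C, 5% CO₂ before compound exposure. After a 4 h incubation, absorbance read at 570 nm on a microplate reader. Three replicate wells per concentration; each assay run at least three times; IC₅₀ reported.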

[1] = target: Cyclin-dependent kinase 2/cyclin E1 (Homo sapiens, UniProt P24941); experiment: Inhibition of CDK2/cyclin E; format: protein-complex assay
B16-F10 = experiment: Antiproliferative activity against mouse B16F10 cells after 48 hrs by MTT assay; format: functional, cell-based; conditions: B16-F10, 48 h; method in brief: as §1

Clc1ccc(-c2nn(-c3ccccc3)cc2CNc2ccc(Br)cc2)cc1
IC50 (MCF7): 2.62 µM | IC50 [1]: 1.85 µM | IC50 (B16-F10): 3.01 µM

Cc1ccc(-c2nn(-c3ccccc3)cc2CNc2ccc(F)cc2)cc1
IC50 (MCF7): 5.88 µM | IC50 [1]: 3.6 µM | IC50 (B16-F10): 5.67 µM

Clc1ccc(NCc2cn(-c3ccccc3)nc2-c2ccc(Cl)cc2)cc1
IC50 (MCF7): 2.28 µM | IC50 [1]: 1.18 µM | IC50 (B16-F10): 2.45 µM

Cn1cnc2c(NCc3ccccc3)nc(NCCO)nc21 [OLOMOUCINE]
IC50 (MCF7): 130 µM | IC50 (B16-F10): 105 µM

Fc1ccc(NCc2cn(-c3ccccc3)nc2-c2ccc(Cl)cc2)cc1
IC50 (MCF7): 1.88 µM | IC50 [1]: 0.98 µM | IC50 (B16-F10): 2.12 µM

COc1ccc(-c2nn(-c3ccccc3)cc2CNc2ccc(Cl)cc2)cc1
IC50 (MCF7): 6.25 µM | IC50 [1]: 4.28 µM | IC50 (B16-F10): 7.18 µM

COc1ccc(-c2nn(-c3ccccc3)cc2CNc2ccc(F)cc2)cc1
IC50 (MCF7): 5.98 µM | IC50 [1]: 4.02 µM | IC50 (B16-F10): 6.58 µM

Cc1ccc(NCc2cn(-c3ccccc3)nc2-c2ccc(C)cc2)cc1
IC50 (MCF7): 7.26 µM | IC50 [1]: 4.55 µM | IC50 (B16-F10): 7.38 µM

Brc1ccc(NCc2cn(-c3ccccc3)nc2-c2ccc(Br)cc2)cc1
IC50 (MCF7): 5 µM | IC50 [1]: 2.78 µM | IC50 (B16-F10): 5.27 µM

Clc1ccc(NCc2cn(-c3ccccc3)nc2-c2ccc(Br)cc2)cc1
IC50 (MCF7): 4.15 µM | IC50 [1]: 2.56 µM | IC50 (B16-F10): 4.29 µM

Cc1ccc(-c2nn(-c3ccccc3)cc2CNc2ccc(Br)cc2)cc1
IC50 (MCF7): 6.89 µM | IC50 [1]: 4.15 µM | IC50 (B16-F10): 6.76 µM

Cc1ccc(-c2nn(-c3ccccc3)cc2CNc2ccc(Cl)cc2)cc1
IC50 (MCF7): 6.02 µM | IC50 [1]: 3.89 µM | IC50 (B16-F10): 6.01 µM

Fc1ccc(NCc2cn(-c3ccccc3)nc2-c2ccc(Br)cc2)cc1
IC50 (MCF7): 3.96 µM | IC50 [1]: 2.36 µM | IC50 (B16-F10): 4.18 µM

COc1ccc(-c2nn(-c3ccccc3)cc2CNc2ccc(C)cc2)cc1
IC50 (MCF7): 8.16 µM | IC50 [1]: 5.06 µM | IC50 (B16-F10): 8.38 µM

Cc1ccc(NCc2cn(-c3ccccc3)nc2-c2ccc(Br)cc2)cc1
IC50 (MCF7): 5.38 µM | IC50 [1]: 3.02 µM | IC50 (B16-F10): 5.98 µM

COc1ccc(-c2nn(-c3ccccc3)cc2CNc2ccc(Br)cc2)cc1
IC50 (MCF7): 7.02 µM | IC50 [1]: 4.96 µM | IC50 (B16-F10): 8.06 µM

Cc1ccc(NCc2cn(-c3ccccc3)nc2-c2ccc(Cl)cc2)cc1
IC50 (MCF7): 3.11 µM | IC50 [1]: 2.08 µM | IC50 (B16-F10): 3.48 µM
